Measurements: ChEMBL document CHEMBL1155371, “Small molecule inhibitors of the neuropilin-1 vascular endothelial growth factor A (VEGF-A) interaction” (J Med Chem, 2010)
The source made the active and inactive calls. No cut-off for these calls is given here. Where a SMILES comes first, the peptide text is derived from it.

Experiments:
Neuropilin-1 [1] = biological target: T1, Neuropilin-1 (Homo sapiens, UniProt O14786); experiment: Displacement of [125I]VEGF-A from human NRP1 expressed in pig aortic endothelial cells at 100 uM; type: cell-based; settings: Endothelial cell
T1 sequence (O14786 whole entry): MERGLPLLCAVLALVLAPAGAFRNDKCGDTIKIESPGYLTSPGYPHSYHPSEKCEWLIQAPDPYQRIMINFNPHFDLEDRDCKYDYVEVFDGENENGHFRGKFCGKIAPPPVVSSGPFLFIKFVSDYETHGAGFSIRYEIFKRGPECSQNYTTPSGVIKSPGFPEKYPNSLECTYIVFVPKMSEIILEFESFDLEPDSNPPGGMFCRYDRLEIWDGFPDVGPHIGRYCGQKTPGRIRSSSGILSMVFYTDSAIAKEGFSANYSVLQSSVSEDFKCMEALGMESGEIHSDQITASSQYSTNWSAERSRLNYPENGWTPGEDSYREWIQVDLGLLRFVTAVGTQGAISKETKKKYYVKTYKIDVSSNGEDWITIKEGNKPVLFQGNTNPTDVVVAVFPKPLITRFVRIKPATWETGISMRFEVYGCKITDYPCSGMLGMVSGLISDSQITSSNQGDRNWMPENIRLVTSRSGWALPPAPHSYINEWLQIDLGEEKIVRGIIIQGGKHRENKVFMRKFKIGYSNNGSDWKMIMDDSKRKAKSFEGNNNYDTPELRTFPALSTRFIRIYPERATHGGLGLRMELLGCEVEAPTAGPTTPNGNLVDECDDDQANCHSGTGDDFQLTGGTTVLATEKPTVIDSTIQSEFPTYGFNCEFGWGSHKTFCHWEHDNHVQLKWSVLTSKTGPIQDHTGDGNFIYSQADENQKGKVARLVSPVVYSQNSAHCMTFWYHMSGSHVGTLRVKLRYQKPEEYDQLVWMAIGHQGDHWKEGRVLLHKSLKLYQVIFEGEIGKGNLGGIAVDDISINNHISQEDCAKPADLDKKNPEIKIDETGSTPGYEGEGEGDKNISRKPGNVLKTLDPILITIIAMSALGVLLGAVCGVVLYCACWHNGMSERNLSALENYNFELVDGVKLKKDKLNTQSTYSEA
Method in brief: (§1)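 PAE cells stably expressing NRP1 (Ham's F12, 10% FBS, hygromycin B) grown to confluence. Compounds at 0.1−100 μM (single-point inhibition read at 100 μM) were added, then 0.1 nM 125I-VEGF-A165. Nonspecific binding was taken with 100-fold excess unlabeled VEGF. IC50 came from competition curves; three independent experiments, triplicate per concentration, mean ± SEM.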

Neuropilin-1 [2] = biological target: T1, Neuropilin-1; experiment: Displacement of [125I]VEGF-A from human NRP1 expressed in pig aortic endothelial cells; type: cell-based, Endothelial cell; method in brief: as §1
A549 = experiment: Cytotoxicity against human A549 cells after 48 hrs by XTT method; type: functional, cell-based
Method in brief: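 A549 lung carcinoma cells seeded at 4 × 10^3 per well in serum-free medium, with compound added. After 44 h incubation, XTT labeling reagent was added and cells were incubated a further 4 h, giving 48 h total. Formazan read at 490 nm against a 595 nm reference. Three independent experiments, each in triplicate, reported as mean ± SEM.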

[3] = biological target: Vascular endothelial growth factor receptor 2 (Homo sapiens) (UniProt P35968); experiment: Inhibition of VEGF-A-induced VEGFR2 phosphorylation in HUVEC by ELISA; type: cell-based
Vascular endothelial growth factor receptor 2 (Homo sapiens), sequence (P35968 whole entry): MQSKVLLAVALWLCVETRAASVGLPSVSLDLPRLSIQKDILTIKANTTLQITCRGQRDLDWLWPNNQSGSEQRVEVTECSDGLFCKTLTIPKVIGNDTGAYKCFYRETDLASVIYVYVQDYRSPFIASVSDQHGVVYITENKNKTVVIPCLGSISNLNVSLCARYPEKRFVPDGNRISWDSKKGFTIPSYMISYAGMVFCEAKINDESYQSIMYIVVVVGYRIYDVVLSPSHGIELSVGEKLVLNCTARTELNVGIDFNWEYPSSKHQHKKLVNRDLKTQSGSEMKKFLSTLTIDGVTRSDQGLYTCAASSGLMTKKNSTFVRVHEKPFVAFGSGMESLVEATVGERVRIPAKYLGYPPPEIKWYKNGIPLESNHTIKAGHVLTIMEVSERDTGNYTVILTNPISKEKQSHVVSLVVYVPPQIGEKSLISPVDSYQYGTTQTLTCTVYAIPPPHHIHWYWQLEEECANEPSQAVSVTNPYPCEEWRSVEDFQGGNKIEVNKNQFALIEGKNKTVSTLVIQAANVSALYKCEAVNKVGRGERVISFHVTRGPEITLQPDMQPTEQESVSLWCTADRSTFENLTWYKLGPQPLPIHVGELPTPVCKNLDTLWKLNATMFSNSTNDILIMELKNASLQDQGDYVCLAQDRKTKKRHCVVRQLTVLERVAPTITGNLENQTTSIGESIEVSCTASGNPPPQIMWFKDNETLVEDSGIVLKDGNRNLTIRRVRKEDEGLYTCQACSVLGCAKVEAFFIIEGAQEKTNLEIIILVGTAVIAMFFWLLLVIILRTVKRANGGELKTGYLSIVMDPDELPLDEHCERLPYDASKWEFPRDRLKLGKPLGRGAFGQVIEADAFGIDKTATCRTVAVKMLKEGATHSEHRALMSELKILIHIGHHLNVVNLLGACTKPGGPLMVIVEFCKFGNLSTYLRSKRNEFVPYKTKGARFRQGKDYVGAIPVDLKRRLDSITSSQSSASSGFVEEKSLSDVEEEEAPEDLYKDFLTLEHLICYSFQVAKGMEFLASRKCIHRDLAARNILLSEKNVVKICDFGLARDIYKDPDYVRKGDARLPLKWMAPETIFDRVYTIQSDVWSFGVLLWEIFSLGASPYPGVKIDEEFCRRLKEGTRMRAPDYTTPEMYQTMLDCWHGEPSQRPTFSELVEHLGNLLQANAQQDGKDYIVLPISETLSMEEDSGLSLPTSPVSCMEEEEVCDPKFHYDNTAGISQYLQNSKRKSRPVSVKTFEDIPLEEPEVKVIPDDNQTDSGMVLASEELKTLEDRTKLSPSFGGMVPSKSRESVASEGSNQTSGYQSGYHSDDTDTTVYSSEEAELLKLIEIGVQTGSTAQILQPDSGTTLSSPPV
Method in brief: (§2)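 Confluent HUVECs were pretreated 30 min with compound or DMSO vehicle, then stimulated with or without 25 ng/mL VEGF-A165 for 5 min at 37 °C. Tyr1175-phosphorylated and total VEGFR2 in lysates were measured by sandwich ELISA kits. Three independent experiments in duplicate, mean ± SEM.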

[4] = biological target: Vascular endothelial growth factor receptor 2 (Homo sapiens) (UniProt P35968); experiment: Inhibition of VEGF-A-induced VEGFR2 phosphorylation in HUVEC at 100 uM by ELISA; type: cell-based; method in brief: as §2
[5] = biological target: Vascular endothelial growth factor receptor 1 (Homo sapiens) (UniProt P17948); experiment: Displacement of biotinylated-[…] from human VEGFR1 expressed in human A549 cells; type: cell-based
Vascular endothelial growth factor receptor 1 (Homo sapiens), sequence (P17948 whole entry): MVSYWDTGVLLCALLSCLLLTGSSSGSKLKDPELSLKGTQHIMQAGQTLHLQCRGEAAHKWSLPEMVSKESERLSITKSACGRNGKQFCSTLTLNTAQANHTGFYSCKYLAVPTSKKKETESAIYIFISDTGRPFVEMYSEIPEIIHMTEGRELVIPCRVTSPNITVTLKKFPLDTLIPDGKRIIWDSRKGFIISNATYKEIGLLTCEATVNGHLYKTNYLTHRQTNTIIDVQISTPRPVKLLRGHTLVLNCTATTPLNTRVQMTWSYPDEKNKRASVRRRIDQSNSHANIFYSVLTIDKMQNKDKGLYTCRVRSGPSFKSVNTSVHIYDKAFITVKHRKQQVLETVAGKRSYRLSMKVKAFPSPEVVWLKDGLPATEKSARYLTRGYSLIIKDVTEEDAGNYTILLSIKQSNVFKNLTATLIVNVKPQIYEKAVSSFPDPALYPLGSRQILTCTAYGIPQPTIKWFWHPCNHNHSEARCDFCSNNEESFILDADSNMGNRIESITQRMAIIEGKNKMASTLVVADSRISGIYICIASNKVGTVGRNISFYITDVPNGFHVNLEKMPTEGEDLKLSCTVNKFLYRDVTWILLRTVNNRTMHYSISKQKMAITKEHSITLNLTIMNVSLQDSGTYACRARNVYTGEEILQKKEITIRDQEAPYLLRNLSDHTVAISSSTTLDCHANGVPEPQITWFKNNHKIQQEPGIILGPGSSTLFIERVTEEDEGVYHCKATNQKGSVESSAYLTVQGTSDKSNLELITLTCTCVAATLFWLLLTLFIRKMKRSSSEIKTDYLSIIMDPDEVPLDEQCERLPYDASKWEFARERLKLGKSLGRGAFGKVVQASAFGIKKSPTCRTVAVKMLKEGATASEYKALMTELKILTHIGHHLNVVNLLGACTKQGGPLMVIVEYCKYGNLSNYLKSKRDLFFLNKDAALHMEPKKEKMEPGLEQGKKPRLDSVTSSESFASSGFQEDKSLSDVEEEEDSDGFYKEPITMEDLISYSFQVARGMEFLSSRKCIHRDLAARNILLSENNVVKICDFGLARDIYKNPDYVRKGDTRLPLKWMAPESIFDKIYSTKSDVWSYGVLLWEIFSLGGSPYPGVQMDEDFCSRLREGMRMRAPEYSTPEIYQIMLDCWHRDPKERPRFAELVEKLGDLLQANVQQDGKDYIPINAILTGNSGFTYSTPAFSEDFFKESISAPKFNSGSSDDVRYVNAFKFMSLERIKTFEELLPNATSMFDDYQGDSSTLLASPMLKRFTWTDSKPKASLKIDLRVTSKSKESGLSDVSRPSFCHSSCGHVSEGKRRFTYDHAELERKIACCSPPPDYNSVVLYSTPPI

[6] = biological target: Vascular endothelial growth factor receptor 2 (Homo sapiens) (UniProt P35968); experiment: Displacement of biotinylated-[…] from human VEGFR2 expressed in human A549 cells; type: cell-based
[7] = biological target: Vascular endothelial growth factor receptor 1 (Homo sapiens) (UniProt P17948); experiment: Displacement of biotinylated-[…] from human VEGFR1 expressed in human DU145 cells; type: cell-based; settings: DU-145
Neuropilin-1 [8] = biological target: T1, Neuropilin-1; experiment: Displacement of [125I]VEGF-A from human NRP1 expressed in human A549 cells; type: cell-based
HUVEC = experiment: Inhibition of VEGF-A-induced chemotaxis in HUVEC assessed as reduction in cell migration; type: functional, cell-based; settings: Homo sapiens
Method in brief: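 HUVECs in EBM/0.1% BSA were pretreated 30 min with compound or DMSO, and 1.5 × 10^5 cells were loaded into collagen I-coated 8 μm-pore transwell inserts. Cells migrated toward 25 ng/mL VEGF or medium control for 4 h at 37 °C. Migrated cells were stained and counted in four fields at ×100. Three experiments in duplicate, mean ± SEM.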

[9] = biological target: Vascular endothelial growth factor receptor 2 (Homo sapiens) (UniProt P35968); experiment: Displacement of biotinylated-[…] from human VEGFR2 expressed in human DU145 cells; type: cell-based; settings: DU-145
Neuropilin-1 [10] = biological target: T1, Neuropilin-1; experiment: Displacement of […] from human NRP1 expressed in human DU145 cells; type: cell-based, DU-145
Neuropilin-1 [11] = biological target: T1, Neuropilin-1; experiment: Displacement of biotinylated-[…] from human NRP1 expressed in HUVEC; type: cell-based
Neuropilin-1 [12] = biological target: T1, Neuropilin-1; experiment: Displacement of […] from NRP1 b1 domain by cell-free assay

Cc1nn(C)c(Cl)c1CNc1cccc(S(=O)(=O)Nc2ccsc2C(=O)N[C@@H](CCCNC(=N)N)C(=O)O)c1
Activity (Neuropilin-1 [1]): 88% | IC50 (Neuropilin-1 [2]): 6 µM

N=C(N)NC(=O)CC[C@H](NC(=O)c1sccc1NS(=O)(=O)c1ccc([N+](=O)[O-])cc1)C(=O)O
Activity (Neuropilin-1 [1]): 58%

N=C(N)NCCC[C@H](NC(=O)C1CCN(Cc2nc(O)nc(NCCCCN)n2)CC1)C(=O)O
Activity (Neuropilin-1 [1]): 32%

N=C(N)NCCC[C@H](NC(=O)c1sccc1NS(=O)(=O)c1ccc([N+](=O)[O-])cc1)C(=O)O (stereo in doubt; 46) [listing 1 of 2 here]
IC50 (Neuropilin-1 [2]; endothelial cell): 52 µM

N=C(N)NCCC[C@H](NC(=O)[C@@H]1CCCN1C(=O)[C@@H]1CCCN1C(=O)[C@@H](N)CCCCN)C(=O)O (H-KPPR-OH)
Activity (Neuropilin-1 [1]): 96% | IC50 (Neuropilin-1 [2]): 14 µM

N=C(N)NCCC[C@H](NC(=O)c1sccc1NS(=O)(=O)c1ccccc1N)C(=O)O
Activity (Neuropilin-1 [1]): 95% | IC50 (Neuropilin-1 [2]): 17 µM

N=C(N)NCCC[C@H](NC(=O)[C@H](Cc1ccccc1)NC(=O)[C@@H]1CCCN1C(=O)[C@@H](N)CCCCN)C(=O)O (H-KPFR-OH)
Activity (Neuropilin-1 [1]): 63%

N=C(N)NCCC[C@H](NC(=O)c1cccs1)C(=O)O
Activity (Neuropilin-1 [1]): 28%

N=C(N)NCCC[C@H](NC(=O)c1sccc1NS(=O)(=O)c1ccc([N+](=O)[O-])cc1)C(=O)O (stereo in doubt; 38) [listing 1 of 2 here]
Activity (Neuropilin-1 [1]): 75%

N=C(N)NCCC[C@H](NC(=O)c1sccc1NS(=O)(=O)c1cccc2nonc12)C(=O)O
Activity (Neuropilin-1 [1]): 87% | IC50 (Neuropilin-1 [2]): 17 µM

N=C(N)NCCC[C@H](NC(=O)c1sccc1NS(=O)(=O)c1ccc(N)cc1)C(=O)O
Activity (Neuropilin-1 [1]): 78% | IC50 (Neuropilin-1 [2]): 13 µM

C[C@H](NC(=O)[C@@H]1CCCN1C(=O)[C@H](N)CCCCN)C(=O)N[C@@H](CCCNC(=N)N)C(=O)O
Activity (Neuropilin-1 [1]): 51%

N=C(N)NCCC[C@H](NC(=O)c1sccc1NS(=O)(=O)c1ccc2nsnc2c1)C(=O)NO
Activity (Neuropilin-1 [1]): 59%

N=C(N)NCCC[C@H](NC(=O)c1sccc1NS(=O)(=O)c1cccc2nsnc12)C(=O)O
Activity (A549): Active | inhibition [3]: Dose-dependent effect | inhibition [4]: 34% | Activity [5]: inactive | Activity (Neuropilin-1 [1]): 99% | Activity [6]: inactive | Activity [7]: inactive | IC50 (Neuropilin-1 [8]): 7 µM | inhibition (HUVEC): Active | Activity [9]: inactive | IC50 (Neuropilin-1 [2]): 8 µM | IC50 (Neuropilin-1 [10]): 3 µM | IC50 (Neuropilin-1 [11]): 23 µM | IC50 (Neuropilin-1 [12]): 3 µM

C[C@H](NC(=O)[C@@H]1CCCN1C(=O)[C@@H](N)CCCCN)C(=O)N[C@@H](CCC(N)=O)C(=O)O (H-KPAQ-OH)
Activity (Neuropilin-1 [1]): 19%

N=C(N)NCCC[C@H](NC(=O)c1sccc1NS(=O)(=O)c1ccc([N+](=O)[O-])cc1)C(=O)O (stereo in doubt; 38) [listing 2 of 2 here]
IC50 (Neuropilin-1 [2]): 52 µM

N=C(N)NCCC[C@H](NC(=O)c1ccccc1S(=O)(=O)C1CCNCC1)C(=O)O
Activity (Neuropilin-1 [1]): 10%

C[C@H](NC(=O)[C@@H]1CCCN1C(=O)[C@@H](N)CCCCN)C(=O)N[C@H](CCCNC(=N)N)C(=O)O
Activity (Neuropilin-1 [1]): 22%

C[C@H](NC(=O)[C@@H]1CCCN1C(=O)[C@@H](N)CCCCN)C(=O)N[C@@H](CCCNC(=N)N)C(=O)O
Activity (Neuropilin-1 [1]): 83% | IC50 (Neuropilin-1 [2]): 30 µM

C/N=C(/NC)NCCC[C@H](NC(=O)c1sccc1NS(=O)(=O)c1ccc([N+](=O)[O-])cc1)C(=O)O
Activity (Neuropilin-1 [1]): 12%

N=C(N)NCCC[C@@H](CO)NC(=O)c1sccc1NS(=O)(=O)c1ccc2nsnc2c1
Activity (Neuropilin-1 [1]): 21%

N=C(N)NCCC[C@H](NC(=O)c1sccc1S(=O)(=O)Nc1ccc(N)cc1)C(=O)O
Activity (Neuropilin-1 [1]): 0%

Cc1nc(S(=O)(=O)Nc2ccsc2C(=O)N[C@@H](CCCNC(=N)N)C(=O)O)cn1C
Activity (Neuropilin-1 [1]): 88% | IC50 (Neuropilin-1 [2]): 12 µM

N=C(N)NCCC[C@H](NC(=O)c1sccc1NS(=O)(=O)c1cccc(N)c1)C(=O)O
Activity (Neuropilin-1 [1]): 84% | IC50 (Neuropilin-1 [2]): 14 µM

N=C(N)NCCC[C@@H](NC(=O)c1sccc1NS(=O)(=O)c1ccc(N)cc1)C(=O)O
Activity (Neuropilin-1 [1]): 36%

COC(=O)[C@H](CCCNC(=N)N)NC(=O)c1sccc1NS(=O)(=O)c1ccc([N+](=O)[O-])cc1
Activity (Neuropilin-1 [1]): 21%

N=C(NCCC[C@H](NC(=O)c1sccc1NS(=O)(=O)c1ccc([N+](=O)[O-])cc1)C(=O)O)N[N+](=O)[O-]
Activity (Neuropilin-1 [1]): 3%

N=C(N)NCCCC[C@H](NC(=O)c1sccc1NS(=O)(=O)c1ccc(N)cc1)C(=O)O
Activity (Neuropilin-1 [1]): 20%

N=C(N)NCCC[C@H](NC(=O)c1ccccc1NS(=O)(=O)c1ccc(N)cc1)C(=O)O
Activity (Neuropilin-1 [1]): 70%

NCCCC[C@H](NC(=O)c1sccc1NS(=O)(=O)c1ccc([N+](=O)[O-])cc1)C(=O)O
Activity (Neuropilin-1 [1]): 20%

O=c1[nH]cc(F)c(=O)[nH]1 [FLUOROURACIL]
IC50 (A549; A549, 48 h): 78 µM

C[C@H](NC(=O)[C@@H]1CCCN1C(=O)[C@@H](N)CCCCN)C(=O)N[C@@H](CCCCN)C(=O)O (H-KPAK-OH)
Activity (Neuropilin-1 [1]): 22%

CC(=O)Nc1ccc(S(=O)(=O)Nc2ccsc2C(=O)N[C@@H](CCCNC(=N)N)C(=O)O)cc1
Activity (Neuropilin-1 [1]): 84% | IC50 (Neuropilin-1 [2]): 18 µM

N=C(N)NCCCC[C@@H](CC(=O)O)NC(=O)c1sccc1NS(=O)(=O)c1ccc2nsnc2c1
Activity (Neuropilin-1 [1]): 11%

Cc1oc(-c2ccc(NC(=O)CCCCN)cc2)cc1C(=O)N[C@@H](CCCNC(=N)N)C(=O)O
Activity (Neuropilin-1 [1]): 31%

N=C(N)NCCC[C@H](NC(=O)c1sccc1NS(=O)(=O)c1ccc([N+](=O)[O-])cc1)C(=O)O (stereo in doubt; 46) [listing 2 of 2 here]
Activity (Neuropilin-1 [1]): 75%

N=C(N)NCCC[C@H](NC(=O)c1sccc1NS(=O)(=O)c1ccccc1[N+](=O)[O-])C(=O)O
Activity (Neuropilin-1 [1]): 100% | IC50 (Neuropilin-1 [2]): 9 µM

N=C(N)NCCC[C@H](NC(=O)c1sccc1NS(=O)(=O)c1ccc(F)cc1F)C(=O)O
Activity (Neuropilin-1 [1]): 79% | IC50 (Neuropilin-1 [2]): 33 µM

N=C(N)Nc1ccc(C[C@H](NC(=O)c2sccc2NS(=O)(=O)c2ccc(N)cc2)C(=O)O)cc1
Activity (Neuropilin-1 [1]): 13%

CN(c1ccsc1C(=O)N[C@@H](CCCNC(=N)N)C(=O)O)S(=O)(=O)c1ccc(N)cc1
Activity (Neuropilin-1 [1]): 25%

N=C(N)NCCC[C@H](NC(=O)C1CCN(Cc2cccc(NC(=O)CCCCCN)c2)CC1)C(=O)O
Activity (Neuropilin-1 [1]): 35%

C[C@@H](NC(=O)[C@@H]1CCCN1C(=O)[C@@H](N)CCCCN)C(=O)N[C@@H](CCCNC(=N)N)C(=O)O
Activity (Neuropilin-1 [1]): 36%

N=C(N)NCCC[C@H](NC(=O)c1cccc(-c2cccc(NC(=O)CCCCCN)c2)c1)C(=O)O
Activity (Neuropilin-1 [1]): 40%

CN(c1ccsc1C(=O)N[C@@H](CCCNC(=N)N)C(=O)O)S(=O)(=O)c1ccc([N+](=O)[O-])cc1
Activity (Neuropilin-1 [1]): 42%

N=C(N)NCCC[C@H](NC(=O)c1cccc(-c2cccc(NC(=O)C3CCC(CN)CC3)c2)c1)C(=O)O (some centres undefined)
Activity (Neuropilin-1 [1]): 49%
